Measurements taken from ChEMBL document CHEMBL1131202, “Alkyl esters of camptothecin and 9-nitrocamptothecin: synthesis, in vitro pharmacokinetics, toxicity, and antitumor activity” (1998).

How the values were obtained:
Assay type in all cases: functional
Mus musculus [1] = experiment: Change in the body weight of mice during the test time period after 21 days at a dose of 5 mg/kg
Mus musculus [2] = experiment: Change in the body weight of mice during the test time period after 48 days at a dose of 7 mg/kg
Mus musculus [3] = experiment: Change in the body weight of mice during the test time period after 48 days at a dose of 6 mg/kg
Mus musculus [4] = experiment: Change in the body weight of mice during the test time period after 27 days at a dose of 7 mg/kg
Mus musculus [5] = experiment: Change in the body weight of mice during the test time period after 56 days at a dose of 5 mg/kg
Mus musculus [6] = experiment: In vitro determination of lactone level in mouse plasma after administration of compound at 0 hour
Procedure, shortened: (§1)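 Drug (500 ng, in methanol) added to 1 mL of human or mouse plasma and incubated at 37 °C. 100-µL aliquots taken at 0.5–6 h. Analysis by C-8 HPLC (30% acetonitrile/water/0.1% acetic acid) with fluorescence at 347/418 nm. Percent lactone: lactone/total drug for the parent; drug at each time relative to t = 0 for the ester.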

Mus musculus [7] = experiment: Change in the body weight of mice during the test time period after 56 days at a dose of 7 mg/kg
Mus musculus [8] = experiment: Change in the body weight of mice during the test time period after 41 days at a dose of 7 mg/kg
Mus musculus [9] = experiment: Change in the body weight of mice during the test time period after 41 days at a dose of 8 mg/kg
Mus musculus [10] = experiment: Change in the body weight of mice during the test time period after 27 days at a dose of 6 mg/kg
Mus musculus [11] = experiment: Change in the body weight of mice during the test time period after 56 days at a dose of 8 mg/kg
Mus musculus [12] = experiment: Change in the body weight of mice during the test time period after 34 days at a dose of 5 mg/kg
Mus musculus [13] = experiment: Change in the body weight of mice during the test time period after 34 days at a dose of 6 mg/kg
Mus musculus [14] = experiment: Change in the body weight of mice during the test time period after 48 days at a dose of 8 mg/kg
Mus musculus [15] = experiment: Change in the body weight of mice during the test time period after 34 days at a dose of 7 mg/kg
Mus musculus [16] = experiment: Change in the body weight of mice during the test time period after 21 days at a dose of 8 mg/kg
[17] = In vitro determination of lactone level in human plasma after administration of compound at 4 hour; procedure, shortened: as §1
Mus musculus [18] = experiment: Change in the body weight of mice during the test time period after 27 days at a dose of 5 mg/kg
[19] = In vitro determination of lactone level in human plasma after administration of compound at 2 hour; procedure, shortened: as §1
Mus musculus [20] = experiment: Change in the body weight of mice during the test time period after 41 days at a dose of 6 mg/kg
[21] = In vitro determination of lactone level in human plasma after administration of compound at 0 hour; procedure, shortened: as §1
Mus musculus [22] = experiment: Change in the body weight of mice during the test time period after 21 days at a dose of 6 mg/kg
Mus musculus [23] = experiment: Change in the body weight of mice during the test time period after 56 days at a dose of 6 mg/kg
Mus musculus [24] = experiment: In vitro determination of lactone level in mouse plasma after administration of compound at 6 hour; procedure, shortened: as §1
Mus musculus [25] = experiment: Change in the body weight of mice during the test time period after 21 days at a dose of 7 mg/kg
Mus musculus [26] = experiment: In vitro determination of lactone level in mouse plasma after administration of compound at 1 hour; procedure, shortened: as §1
[27] = In vitro determination of lactone level in human plasma after administration of compound at 1 hour; procedure, shortened: as §1
[28] = In vitro determination of lactone level in human plasma after administration of compound at 6 hour; procedure, shortened: as §1
Mus musculus [29] = experiment: Change in the body weight of mice during the test time period after 48 days at a dose of 5 mg/kg
Mus musculus [30] = experiment: Change in the body weight of mice during the test time period after 27 days at a dose of 8 mg/kg
Mus musculus [31] = experiment: Change in the body weight of mice during the test time period after 34 days at a dose of 8 mg/kg
Mus musculus [32] = experiment: Change in the body weight of mice during the test time period after 41 days at a dose of 5 mg/kg
Mus musculus [33] = experiment: In vitro determination of lactone level in mouse plasma after administration of compound at 2 hour; procedure, shortened: as §1
Mus musculus [34] = experiment: In vitro determination of tlactone level in mouse plasma after administration of compound at 0 hour
Procedure, shortened: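 Mouse plasma (1 mL) was spiked with 500 ng drug in methanol and incubated at 37 °C, with aliquots taken over time starting at t = 0 h. Percent lactone was derived by reverse-phase C-8 HPLC with fluorescence detection and peak-area integration. For parent camptothecins it was lactone/total drug; for esters it was drug at each time point/drug at t = 0 h.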

Mus musculus [35] = experiment: In vitro determination of lactone level in mouse plasma after administration of compound at 4 hour; procedure, shortened: as §1

CCC(=O)O[C@]1(CC)C(=O)OCc2c1cc1n(c2=O)Cc2cc3ccccc3nc2-1 [CAMPTOTHECIN-20-O-PROPIONATE]
Body weight (Mus musculus [1]): 33 g | Body weight (Mus musculus [2]): 31.6 g | Body weight (Mus musculus [3]): 34 g | Body weight (Mus musculus [4]): 31.7 g | Body weight (Mus musculus [5]): 33.2 g | Lactone (Mus musculus [6]): 100% | Body weight (Mus musculus [7]): 31.5 g | Body weight (Mus musculus [8]): 31.1 g | Body weight (Mus musculus [9]): 33.4 g | Body weight (Mus musculus [10]): 33.4 g | Body weight (Mus musculus [11]): 33.2 g | Body weight (Mus musculus [12]): 34.4 g | Body weight (Mus musculus [13]): 33.8 g | Body weight (Mus musculus [14]): 33.9 g | Body weight (Mus musculus [15]): 30.6 g | Body weight (Mus musculus [16]): 32.9 g | Lactone [17]: 68% | Body weight (Mus musculus [18]): 33.7 g | Lactone [19]: 77% | Body weight (Mus musculus [20]): 33.5 g | Lactone [21]: 100% | Body weight (Mus musculus [22]): 32.9 g | Body weight (Mus musculus [23]): 32.2 g | Lactone (Mus musculus [24]): 85% | Body weight (Mus musculus [25]): 30.8 g | Lactone (Mus musculus [26]): 97.5% | Lactone [27]: 86% | Lactone [28]: 56% | Body weight (Mus musculus [29]): 32.9 g | Body weight (Mus musculus [30]): 34.1 g | Body weight (Mus musculus [31]): 34 g | Body weight (Mus musculus [32]): 33.5 g

CC[C@@]1(O)C(=O)OCc2c1cc1n(c2=O)Cc2cc3c([N+](=O)[O-])cccc3nc2-1 [RUBITECAN]
Lactone (Mus musculus [6]): 100% | Lactone [21]: 100% | Lactone (Mus musculus [26]): 30% | Lactone [27]: 7% | Lactone [28]: 0%

CC[C@@]1(O)C(=O)OCc2c1cc1n(c2=O)Cc2cc3ccccc3nc2-1 [CAMPTOTHECIN]
Lactone [17]: 0% | Lactone [19]: 0.5% | Lactone [21]: 100% | Lactone (Mus musculus [24]): 18% | Lactone (Mus musculus [33]): 35% | Lactone (Mus musculus [34]): 100% | Lactone (Mus musculus [26]): 42% | Lactone [27]: 12% | Lactone [28]: 0% | Lactone (Mus musculus [35]): 18%

CCC(=O)O[C@]1(CC)C(=O)OCc2c1cc1n(c2=O)Cc2cc3c([N+](=O)[O-])cccc3nc2-1
Lactone (Mus musculus [6]): 100% | Lactone [21]: 100% | Lactone (Mus musculus [24]): 84.3% | Lactone (Mus musculus [26]): 97.7% | Lactone [27]: 93.7% | Lactone [28]: 64.4%
